# Data published in ChEMBL document CHEMBL1914305, “Synthesis and structure-activity evaluation of isatin-β-thiosemicarbazones with improved selective activity toward multidrug-resistant cells expressing P-glycoprotein” (J Med Chem, 2011).
# pIC50: −log10 of the molar value. Calls of active or inactive are those of the source. The rule behind the calls is not given here.
# Experiments:
# [1] = Cytotoxicity against human KB-3-1 cells after 72 hrs by MTT assay; assay type: functional, cell-based; conditions: KB 3-1, 72 h
# Summary of the method: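 Grown in DMEM with 10% FBS. MTT assay: 4000 cells/well, 24 h settling, serial dilutions of drug, 72 h at 37 °C in 5% CO2. MTT in IMDM 4 h, then acidified ethanol 15 min, A570 with 690 nm background. Three experiments in triplicate. KB-V1-R comes from KB-V1 grown long-term drug-free.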
# [2] = Cytotoxicity against vinblastine-selected human KBV1 cells after 72 hrs by MTT assay; assay type: functional, cell-based; conditions: KB-V1, 72 h
# Summary of the method: (§1)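 Grown in DMEM with 10% FBS. MTT assay: 4000 cells/well, 24 h settling, serial dilutions of drug, 72 h at 37 °C in 5% CO2. MTT in IMDM 4 h, then acidified ethanol 15 min, A570 with 690 nm background. IC50 is the concentration reducing absorbance to 50% of untreated control. Three experiments in triplicate. KB-V1-R comes from KB-V1 grown long-term drug-free.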
# LLC-PK1 [3] = experiment: Cytotoxicity against pig LLC-PK1 cells transfected with empty vector after 72 hrs by MTT assay; assay type: cell-based; conditions: Sus scrofa, LLC-PK1, 72 h
# Summary of the method: (§2)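 LLC-PK1 empty-vector lines grown in M199 with 10% FBS; transfected lines also in 0.5 mg/mL G418. MTT assay: 4000 cells/well for 24 h, then serially diluted drug for 72 h at 37 °C, 5% CO2. MTT 4 h, acidified ethanol, A570 minus 690 nm. IC50 is 50% of untreated absorbance. Triplicate wells, three experiments.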
# LLC-PK1 [4] = experiment: Cytotoxicity against pig LLC-PK1 cells after 72 hrs by MTT assay; assay type: cell-based; conditions: Sus scrofa, LLC-PK1, 72 h; summary of the method: as §2
# [5] = Selectivity ratio of IC50 for human KB-3-1 cells to IC50 for human KBV1 cells selected at 1 ug/mL vinblastine; assay type: functional
# Summary of the method: (§3)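 Selectivity ratio: IC50 in the parental or empty-vector cells divided by IC50 in the P-gp-expressing cells (KB-V1, or ABCB1-transfected LLC-PK1). MTT assay: 4000 cells/well established for 24 h, then 72 h exposure to serially diluted drug at 37 °C, 5% CO2. MTT for 4 h, acidified ethanol lysis, A570 corrected at A690. IC50 is the concentration giving 50% of untreated absorbance, from at least three experiments.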
# [6] = Selectivity ratio of IC50 for pig LLC-PK1 cells transfected with empty vector to IC50 for pig LLC-PK1 cells; assay type: ADME, cell-based, Sus scrofa; conditions: read-out: Ratio IC50; summary of the method: as §3
# [7] = Cytotoxicity against P-gp expressing human KBV1 revertant cells after 72 hrs by MTT assay; assay type: functional, cell-based; conditions: KB-V1, 72 h, in the assay text read “P-gp-negative” for “P-gp expressing”; summary of the method: as §1
# [8] = Aqueous solubility of the compound; assay type: physicochemical; conditions: buffer
# KB-V1 = experiment: Cytotoxicity against P-gp expressing human KBV1 cells after 72 hrs by MTT assay in presence of 4 uM P-gp substrate Rh123; assay type: functional, cell-based
# NCI-H460 [9] = experiment: Cytotoxicity against ABCG2-expressing human H460 cells at 10 to 20 uM after 72 hrs by MTT assay in presence of ABCG2 substrate 5 uM mitoxantrone; assay type: functional, cell-based
# NCI-H460 [10] = experiment: Cytotoxicity against ABCG2-expressing human H460 cells at 10 uM after 72 hrs by MTT assay; assay type: functional, cell-based
# [11] = Cytotoxicity against P-gp-negative human KB-3-1 cells after 72 hrs by MTT assay in presence of 100 nM TQR; conditions: KB 3-1, 72 h
# [12] = Cytotoxicity against P-gp expressing human KBV1 cells after 72 hrs by MTT assay in presence of 100 nM TQR; conditions: KB-V1, 72 h
# OVCAR-8 = experiment: Cytotoxicity against human OVCAR8 cells after 72 hrs by MTT assay; assay type: functional, cell-based; conditions: OVCAR-8, 72 h
# Summary of the method: (§4)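 Lines grown in RPMI with 10% FBS and 2 mM L-glutamine. MTT assay: 4000 cells/well attached 24 h before serially diluted drug, then 72 h exposure at 37 °C, 5% CO2. MTT in IMDM 4 h, lysis in acidified ethanol 15 min, absorbance 570 nm minus 690 nm. IC50 is the concentration halving untreated absorbance. Three independent experiments, each in triplicate.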
# NCI/ADR-RES = experiment: Cytotoxicity against adriamycin-selected human NCI/ADR-RES cells after 72 hrs by MTT assay; assay type: functional, cell-based; summary of the method: as §4
# HEK293 [13] = experiment: Cytotoxicity against human HEK293 cells after 72 hrs by MTT assay; assay type: functional, cell-based; conditions: HEK293, 72 h; summary of the method: as §1
# HEK293 [14] = experiment: Cytotoxicity against human HEK293 cells transfected with plasmid expressing MDR1 after 72 hrs by MTT assay; assay type: functional, cell-based; conditions: HEK293, 72 h
# Summary of the method: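 ABCB1-transfected HEK293 grown in DMEM with 10% FBS and 1 mg/mL G418. MTT assay: 4000 cells/well for 24 h, serial drug dilutions, 72 h at 37 °C, 5% CO2. MTT 4 h, acidified ethanol lysis, A570 corrected at 690 nm. IC50 at 50% of untreated absorbance. Three experiments in triplicate.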
# [15] = Cytotoxicity against human ZR-75B cells after 72 hrs by MTT assay; assay type: functional, cell-based; summary of the method: as §4
# [16] = Cytotoxicity against doxorubicin-selected human ZR-75B cells after 72 hrs by MTT assay; assay type: functional, cell-based; summary of the method: as §4
# MDA-MB-231 [17] = experiment: Cytotoxicity against human MDA-MB-231 cells after 72 hrs by MTT assay; assay type: functional, cell-based; conditions: MDA-MB-231, 72 h; summary of the method: as §4
# MDA-MB-231 [18] = experiment: Cytotoxicity against human MDA-MB-231 cells selected at 100 ug/ml vinblastine after 72 hrs by MTT assay; assay type: functional, cell-based; conditions: MDA-MB-231, 72 h, in the assay text read “100 ng/ml” for “100 ug/ml”; summary of the method: as §4
# NIH3T3 [19] = experiment: Cytotoxicity against mouse NIH/3T3 cells after 72 hrs by MTT assay; assay type: cell-based; conditions: NIH3T3, 72 h; summary of the method: as §1
# NIH3T3 [20] = experiment: Cytotoxicity against mouse NIH/3T3 cells selected at 30 ug/ml vincristine after 72 hrs by MTT assay; assay type: functional, cell-based; conditions: NIH3T3, 72 h, in the assay text read “30 ng/ml” for “30 ug/ml”; summary of the method: as §1
# NIH3T3 [21] = experiment: Cytotoxicity against mouse NIH/3T3 cells transfected with wild type p-glycoprotein ABCB1 selected at 600 ug/ml vincristine after 72 hrs by MTT assay; assay type: functional, cell-based; conditions: NIH3T3, 72 h, in the assay text read “600 ng/ml” for “600 ug/ml”; summary of the method: as §1
# NIH3T3 [22] = experiment: Cytotoxicity against 2.4 ug/mL vincristine selected mouse NIH/3T3 cells transfected with P-gp Ser to Asp phosphorylation mutant after 72 hrs by MTT assay; assay type: functional, cell-based; conditions: NIH3T3, 72 h; summary of the method: as §1
# NIH3T3 [23] = experiment: Cytotoxicity against mouse NIH/3T3 cells transfected with wild-type P-gp G185 after 72 hrs by MTT assay; assay type: functional, cell-based; conditions: NIH3T3, 72 h; summary of the method: as §1
# NIH3T3 [24] = experiment: Cytotoxicity against mouse NIH/3T3 cells selected at 1 ug/mL colchicine after 72 hrs by MTT assay; assay type: functional, cell-based; conditions: NIH3T3, 72 h; summary of the method: as §1
# [25] = Cytotoxicity against human Ew36 cells after 72 hrs by MTT assay; assay type: functional, cell-based; conditions: Ew36, 72 h; summary of the method: as §4
# [26] = Cytotoxicity against human Ew36 cells selected at 120 ng/mL vincristine after 72 hrs by MTT assay; assay type: functional, cell-based; conditions: Ew36, 72 h; summary of the method: as §4
# [27] = Cytotoxicity against human MES-SA cells after 72 hrs by MTT assay; assay type: functional, cell-based
# Summary of the method: (§5)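 MES-SA and MES-SA/Dx5 lines kept in McCoy's 5A with 10% FBS. MTT assay: seeded at 4000 cells/well for 24 h, serial drug dilutions, 72 h at 37 °C and 5% CO2. MTT 4 h, acidified ethanol lysis, A570 corrected at 690 nm. IC50 is 50% absorbance versus untreated wells. Three separate experiments in triplicate.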
# [28] = Cytotoxicity against adriamycin-selected human MES-SA cells after 72 hrs by MTT assay; assay type: functional, cell-based; summary of the method: as §5
# SW-620 [29] = experiment: Cytotoxicity against human SW620 cells after 72 hrs by MTT assay; assay type: functional, cell-based; conditions: SW-620, 72 h; summary of the method: as §4
# SW-620 [30] = experiment: Cytotoxicity against human SW620 cells selected at 20 ng/mL adriamycin after 72 hrs by MTT assay; assay type: functional, cell-based; conditions: SW-620, 72 h; summary of the method: as §4
# CHO [31] = experiment: Cytotoxicity against CHO cells after 72 hrs by MTT assay; assay type: cell-based; conditions: Cricetulus griseus
# Summary of the method: (§6)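 CHO and colchicine-selected C5 cells kept in AlphaMEM with 10% FBS. MTT assay: 4000 cells/well settled 24 h, then serially diluted drug added. Incubated 72 h at 37 °C, 5% CO2. MTT in IMDM for 4 h, then acidified ethanol lysis for 15 min. Read A570, background-corrected at 690 nm. IC50 is the concentration giving 50% of untreated absorbance. Three experiments, each in triplicate.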
# CHO [32] = experiment: Cytotoxicity against CHO cells selected at 1 ug/mL colchicine after 72 hrs by MTT assay; assay type: functional, cell-based; conditions: Cricetulus griseus; summary of the method: as §6
# [33] = Cytotoxicity against P-gp-negative human KB-3-1 cells after 72 hrs by MTT assay in presence of 1 uM verapamil; assay type: functional, cell-based; conditions: KB 3-1, 72 h
# Summary of the method: (§7)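 KB-3-1 and KB-V1 cells in DMEM. Test drug co-administered with a P-gp inhibitor at: verapamil 1 uM, CsA 10 uM, DCPQ 100 nM, TQR 100 nM. MTT assay after 72 h at 37 °C: 4000 cells/well, MTT 4 h, acidified ethanol, A570 corrected at 690 nm. IC50 ± SD at 50% of untreated absorbance. Three experiments in triplicate.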
# [34] = Cytotoxicity against P-gp-negative human KB-3-1 cells after 72 hrs by MTT assay in presence of 10 uM CsA; assay type: functional, cell-based; conditions: KB 3-1, 72 h; summary of the method: as §7
# [35] = Cytotoxicity against P-gp expressing human KBV1 cells after 72 hrs by MTT assay in presence of 1 uM verapamil; assay type: functional, cell-based; conditions: KB-V1, 72 h; summary of the method: as §7
# [36] = Cytotoxicity against P-gp expressing human KBV1 cells after 72 hrs by MTT assay in presence of 10 uM CsA; assay type: functional, cell-based; conditions: KB-V1, 72 h; summary of the method: as §7
# [37] = Cytotoxicity against P-gp expressing human KBV1 cells after 72 hrs by MTT assay in presence of 100 uM DCPQ; conditions: KB-V1, 72 h
# [38] = Cytotoxicity against P-gp-negative human KB-3-1 cells after 72 hrs by MTT assay in presence of 100 nM DCPQ; conditions: KB 3-1, 72 h
smiles,measurement,setting,value
O=C1Nc2ccccc2/C1=N/NC(=S)Nc1ccc([N+](=O)[O-])cc1,pIC50,[1],4.81
same,pIC50,[2],5.68
same,pIC50,LLC-PK1 [3],4.55
same,pIC50,LLC-PK1 [4],5.35
same,Ratio IC50,[5],8.3
same,selectivity ratio,[6],6.4
same,pIC50,[7],5.14
same,solubility,[8],< 0.2 µg/mL
same,Activity,KB-V1,Active
same,Activity,NCI-H460 [9],Active
same,Activity,NCI-H460 [10],Active
same,pIC50,[11],5.00
same,pIC50,[12],5.20
COc1ccc(NC(=S)NNC2=c3ccccc3=NC2=O)cc1,pIC50,OVCAR-8,5.17
same,pIC50,NCI/ADR-RES,5.42
same,pIC50,HEK293 [13],5.21
same,pIC50,HEK293 [14],5.59
same,pIC50,[15],5.30
same,pIC50,[16],5.92
same,pIC50,MDA-MB-231 [17],4.86
same,pIC50,MDA-MB-231 [18],5.31
same,pIC50,NIH3T3 [19],5.09
same,pIC50,NIH3T3 [20],5.34
same,pIC50,NIH3T3 [21],5.44
same,pIC50,NIH3T3 [22],5.50
same,pIC50,NIH3T3 [23],5.97
same,pIC50,NIH3T3 [24],5.50
same,pIC50,[25],5.61
same,pIC50,[26],6.00
same,pIC50,[27],4.65
same,pIC50,[28],4.86
same,pIC50,SW-620 [29],5.04
same,pIC50,SW-620 [30],5.43
same,pIC50,LLC-PK1 [3],4.43
same,pIC50,LLC-PK1 [4],5.40
same,pIC50,CHO [31],5.52
same,pIC50,CHO [32],6.01
same,selectivity ratio,[6],9.2
same,pIC50,[33],5.01
same,pIC50,[34],4.94
same,pIC50,[35],5.65
same,pIC50,[36],5.08
same,pIC50,[37],4.85
same,solubility,[8],< 0.2 µg/mL
same,pIC50,[11],4.92
same,pIC50,[12],4.94
same,pIC50,[38],4.91
CC(C)(C)c1ccc(NC(=S)N/N=C2\C(=O)Nc3ccccc32)cc1,pIC50,[1],5.09
same,pIC50,[2],6.15
same,pIC50,LLC-PK1 [3],4.53
same,pIC50,LLC-PK1 [4],5.54
same,Ratio IC50,[5],14.8
same,selectivity ratio,[6],10.1
same,pIC50,[7],5.19
same,solubility,[8],0.8 µg/mL
same,Activity,KB-V1,Active
same,Activity,NCI-H460 [9],Active
same,Activity,NCI-H460 [10],Active
same,pIC50,[11],4.85
same,pIC50,[12],5.08
